Laboratory results reported in ChEMBL document CHEMBL3875169, “Synthesis, in vitro anticancer and antibacterial activities and in silico studies of new 4-substituted 1,2,3-triazole-coumarin hybrids” (Eur J Med Chem, 2016).
In brackets after ≈: the same amount, converted by molar mass.

How the values were obtained:
[1] = Growth inhibition of human HeLa cells after 72 hrs by MTT assay; type: functional, cell-based
Method in brief: (§1)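 Monolayers in DMEM with 10% FBS, 2 mM L-glutamine and penicillin/streptomycin, 37 °C, 5% CO2; 5000 cells/well seeded day 0. Compounds added as five 10-fold dilutions (0.01–100 µM), DMSO ≤0.1%, for 72 h. MTT absorbance converted to percentage growth (NIH formulas); IC50 by linear regression between bracketing concentrations, highest concentration reported with ">" when not reached. Quadruplicate points, three experiments.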

[2] = Growth inhibition of human HepG2 cells after 72 hrs by MTT assay; type: functional, cell-based; conditions: HepG2, 72 h; method in brief: as §1
[3] = Growth inhibition of human A549 cells after 72 hrs by MTT assay; type: functional, cell-based; conditions: A549, 72 h; method in brief: as §1
[4] = Growth inhibition of human SW620 cells after 72 hrs by MTT assay; type: functional, cell-based; conditions: SW-620, 72 h; method in brief: as §1
[5] = Growth inhibition of human CFPAC-1 cells after 72 hrs by MTT assay; type: functional, cell-based; conditions: CFPAC-1, 72 h; method in brief: as §1
Enterococcus faecalis = assay: Antibacterial activity against Enterococcus faecalis after 16 to 20 hrs by broth microdilution method; type: functional
Method in brief: (§2)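 Broth microdilution per CLSI in cation (Ca2+, Mg2+)-adjusted Mueller-Hinton broth; compounds in serial two-fold dilutions, 256–0.25 µg/mL; direct colony suspension inoculum, final 5 x 10^5 CFU/mL; 35 ± 2 °C, 16–20 h, ambient air. MIC is the lowest concentration completely inhibiting visible growth versus growth control; with trailing, endpoint read at ≥80% growth reduction. E. coli ATCC 25922 and P. aeruginosa ATCC 27853 served as QC.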

Acinetobacter baumannii = assay: Antibacterial activity against Acinetobacter baumannii ATCC 19606 after 16 to 20 hrs by broth microdilution method; type: functional; method in brief: as §2
Escherichia coli = assay: Antibacterial activity against Escherichia coli ATCC 25925 after 16 to 20 hrs by broth microdilution method; type: functional; conditions: read-out: MIC=>80; method in brief: as §2
Pseudomonas aeruginosa = assay: Antibacterial activity against Pseudomonas aeruginosa ATCC 27853 after 16 to 20 hrs by broth microdilution method; type: functional; method in brief: as §2
Staphylococcus aureus = assay: Antibacterial activity against Staphylococcus aureus ATCC 25923 after 16 to 20 hrs by broth microdilution method; type: functional; method in brief: as §2
Klebsiella pneumoniae = assay: Antibacterial activity against ESBL-producing Klebsiella pneumoniae ATCC 27736 after 16 to 20 hrs by broth microdilution method; type: functional; method in brief: as §2
[6] = Growth inhibition of human WI38 cells after 72 hrs by MTT assay; type: cell-based; conditions: WI-38, 72 h; method in brief: as §1

| SMILES | IC50 [1] [µM] | IC50 [2] [µM] | IC50 [3] [µM] | IC50 [4] [µM] | IC50 [5] [µM] | MIC80 (Enterococcus faecalis) [µg/mL] | MIC80 (Acinetobacter baumannii) [µg/mL] | MIC (Escherichia coli) [µg/mL] | MIC80 (Pseudomonas aeruginosa) [µg/mL] | MIC80 (Staphylococcus aureus) [µg/mL] | MIC80 (Klebsiella pneumoniae) [µg/mL] | IC50 [6] [µM] |
| --- | --- | --- | --- | --- | --- | --- | --- | --- | --- | --- | --- | --- |
| O=c1cc(Cn2cc(CCCCl)nn2)c2ccc(O)cc2o1 | 49.6 | > 100 | 30.1 | 59.8 | 75.8 | – | – | – | – | – | – | – |
| O=c1cc(Cn2cc(CCCCO)nn2)c2ccc(O)cc2o1 | > 100 | > 100 | > 100 | > 100 | > 100 | – | – | – | – | – | – | – |
| O=c1cc(Cn2cc(CCO)nn2)c2ccc(O)cc2o1 | > 100 | > 100 | 90.3 | > 100 | > 100 | – | – | – | – | – | – | – |
| O=c1cc(Cn2cc(CSC(=S)N3CCNCC3)nn2)c2ccc(O)cc2o1 | > 100 | > 100 | 96 | > 100 | > 100 | 16 (≈ 38.3 µM) | > 256 | > 256 | > 256 | > 256 | > 256 | > 100 |
| O=c1cc(Cn2cc(-c3ccc(Br)cc3)nn2)c2ccc(O)cc2o1 | 40.2 | 61.1 | 32.3 | 97.7 | 52.9 | 256 (≈ 643 µM) | > 256 | > 256 | > 256 | > 256 | > 256 | – |
| O=c1cc(Cn2cc(CSC(=S)N3CCOCC3)nn2)c2ccc(O)cc2o1 | 40.8 | 99.4 | 70.2 | ≥ 100 | 56.3 | 32 (≈ 76.5 µM) | > 256 | > 256 | > 256 | > 256 | > 256 | 59.1 |
| CCCCCCc1cn(Cc2cc(=O)oc3cc(O)ccc23)nn1 | 59 | 61.6 | 66.2 | > 100 | > 100 | – | – | – | – | – | – | 58.5 |
| O=c1cc(Cn2cc(C3CC3)nn2)c2ccc(O)cc2o1 | > 100 | > 100 | 91.7 | > 100 | > 100 | – | – | – | – | – | – | – |
| O=c1cc(Cn2cc(CNS(=O)(=O)c3ccc([N+](=O)[O-])cc3)nn2)c2ccc(O)cc2o1 | > 100 | > 100 | > 100 | > 100 | > 100 | 256 (≈ 560 µM) | > 256 | > 256 | > 256 | > 256 | > 256 | < 0.01 |
| CC(C)(C)c1cn(Cc2cc(=O)oc3cc(O)ccc23)nn1 | 81.1 | > 100 | 67.6 | > 100 | > 100 | 128 (≈ 428 µM) | > 256 | > 256 | > 256 | > 256 | > 256 | – |
| Cc1ccc(S(=O)(=O)NCc2cn(Cc3cc(=O)oc4cc(O)ccc34)nn2)cc1 | 55.7 | 29.8 | 46.4 | 92.2 | 68.9 | 64 (≈ 150 µM) | > 256 | > 256 | > 256 | 256 (≈ 600 µM) | > 256 | 0.03 |
| O=C(O)c1cn(C2CC2)c2cc(N3CCNCC3)c(F)cc2c1=O [CIPROFLOXACIN] | – | – | – | – | – | 0.5 (≈ 1.51 µM) | < 0.125 | < 0.125 | < 0.125 | 0.25 (≈ 0.754 µM) | > 256 | – |
| CCCCc1ccc(-c2cn(Cc3cc(=O)oc4cc(O)ccc34)nn2)cc1 | 39 | 48.4 | 13.8 | 49.2 | 69.8 | 64 (≈ 170 µM) | > 256 | > 256 | > 256 | > 256 | > 256 | – |
| Cn1c(-c2cn(Cc3cc(=O)oc4cc(O)ccc34)nn2)nc2ccccc21 | 49.1 | 70.7 | > 100 | > 100 | 76.5 | – | – | – | – | – | – | – |
| CC(O)c1cn(Cc2cc(=O)oc3cc(O)ccc23)nn1 (centres undefined) | > 100 | > 100 | > 100 | > 100 | > 100 | – | – | – | – | – | – | – |
| CCCCCCc1ccc(-c2cn(Cc3cc(=O)oc4cc(O)ccc34)nn2)cc1 | 8.73 | 9.16 | 8.87 | 36.8 | > 100 | 16 (≈ 39.7 µM) | > 256 | > 256 | > 256 | > 256 | > 256 | 14 |
| CC(C)(C)OC(=O)N1CCN(C(=S)SCc2cn(Cc3cc(=O)oc4cc(O)ccc34)nn2)CC1 | 48 | 56.9 | 35.4 | > 100 | 88.5 | – | – | – | – | – | – | 2.82 |
| Cc1ccc2nc(-c3ccc(NCc4cn(Cc5cc(=O)oc6cc(O)ccc56)nn4)cc3)sc2c1 | 7.26 | 52.8 | 16.2 | 90 | 10.5 | – | – | – | – | – | – | – |
| O=c1cc(Cn2cc(CCCO)nn2)c2ccc(O)cc2o1 | 90.2 | > 100 | 96.2 | > 100 | > 100 | – | – | – | – | – | – | – |
| Cc1ccc2c(Cn3cc(CNc4ccc(-c5nc6ccc(C)cc6s5)cc4)nn3)cc(=O)oc2c1 | 51.4 | 94.7 | 46.2 | ≥ 100 | 34.9 | – | – | – | – | – | – | – |
| CCCCCc1ccc(-c2cn(Cc3cc(=O)oc4cc(O)ccc34)nn2)cc1 | 24.6 | 27.3 | 13.7 | 39.6 | 50.4 | 8 (≈ 20.5 µM) | > 256 | > 256 | > 256 | > 256 | > 256 | – |
| O=c1cc(Cn2cc(CNS(=O)(=O)c3ccc(Cl)cc3)nn2)c2ccc(O)cc2o1 | 58.5 | 31.4 | 47.9 | > 100 | 81.9 | – | – | – | – | – | – | 0.82 |
| CC(C)(O/N=C(\C(=O)N[C@@H]1C(=O)N2C(C(=O)[O-])=C(C[n+]3ccccc3)CS[C@H]12)c1csc(N)n1)C(=O)O [CEFTAZIDIME] | – | – | – | – | – | 256 (≈ 468 µM) | 16 (≈ 29.3 µM) | 0.5 (≈ 0.915 µM) | 4 (≈ 7.32 µM) | 64 (≈ 117 µM) | > 256 | – |
